Activity calls are given as the source filed them. No cut-off for these calls is given here.
Assays:
[1] = Inhibition of hypoxia-induced HIF1 activation
Procedure, shortened: (§1)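 AGS cells transiently cotransfected with pGL3-HRE-Luc (six HRE copies from human VEGF gene) plus pRL-CMV, plated 4 × 10^4 cells/well, grown 48 h. Then treated with graded concentrations and held 16 h in hypoxia (1% O2, 94% N2, 5% CO2). Dual-luciferase read-out, firefly normalized to renilla. 17-DMAG positive control. At least three independent experiments.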

AGS = experiment: Inhibition of hypoxia-induced VEGF expression in human AGS cells after 16 hrs by RT-PCR analysis; type: functional, cell-based
Procedure, shortened: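 AGS cells at 1.5 × 10^5 cells/cm2 pretreated 1 h with graded concentrations, then 16 h hypoxia (1% O2). Total RNA isolated and VEGF transcript detected by RT-PCR: 25 cycles (94 °C 30 s, 58 °C 30 s, 72 °C 1 min). Products run on 2% agarose with ethidium bromide staining. At least three experiments.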

[2] = molecular target: Hypoxia-inducible factor 1-alpha (Homo sapiens) (UniProt Q16665); experiment: Inhibition of hypoxia-induced HIF1alpha protein accumulation in human AGS cells after 12 hrs by Western blot; type: cell-based
Procedure, shortened: (§2)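 AGS cells plated at 1.5 × 10^5 cells/cm2 and left overnight at 37 °C. Pretreated 1 h with graded concentrations, then 12 h hypoxia (1% O2, 94% N2, 5% CO2, 37 °C). Total lysates (50 µg) run on 6% SDS-PAGE. Blotted with monoclonal anti-HIF-1α or anti-HIF-1β, ECL detection. TOPO I served as loading control. At least three experiments.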

[3] = molecular target: T1, Hypoxia inducible factors; HIF-1-alpha, HIF-2-alpha (Homo sapiens, UniProt Q16665+Q99814); experiment: Inhibition of hypoxia-induced HIF1 activation in human AGS cells at 100 nM after 16 hrs by pGL3-HRE-luciferase reporter gene assay; type: cell-based; procedure, shortened: as §1
[4] = molecular target: T1, Hypoxia inducible factors; HIF-1-alpha, HIF-2-alpha; experiment: Inhibition of hypoxia-induced HIF1 activation in human AGS cells after 16 hrs by pGL3-HRE-luciferase reporter gene assay; type: cell-based; procedure, shortened: as §1
[5] = molecular target: Aryl hydrocarbon receptor nuclear translocator (Homo sapiens) (UniProt P27540); experiment: Inhibition of hypoxia-induced HIF1beta protein accumulation in human AGS cells after 12 hrs by Western blot; type: cell-based; procedure, shortened: as §2
[6] = molecular target: T1, Hypoxia inducible factors; HIF-1-alpha, HIF-2-alpha; experiment: Inhibition of hypoxia-induced HIF1 activation in human AGS cells at 300 nM after 16 hrs by pGL3-HRE-luciferase reporter gene assay; type: cell-based; procedure, shortened: as §1

Aryl hydrocarbon receptor nuclear translocator (Homo sapiens), sequence (P27540 whole entry): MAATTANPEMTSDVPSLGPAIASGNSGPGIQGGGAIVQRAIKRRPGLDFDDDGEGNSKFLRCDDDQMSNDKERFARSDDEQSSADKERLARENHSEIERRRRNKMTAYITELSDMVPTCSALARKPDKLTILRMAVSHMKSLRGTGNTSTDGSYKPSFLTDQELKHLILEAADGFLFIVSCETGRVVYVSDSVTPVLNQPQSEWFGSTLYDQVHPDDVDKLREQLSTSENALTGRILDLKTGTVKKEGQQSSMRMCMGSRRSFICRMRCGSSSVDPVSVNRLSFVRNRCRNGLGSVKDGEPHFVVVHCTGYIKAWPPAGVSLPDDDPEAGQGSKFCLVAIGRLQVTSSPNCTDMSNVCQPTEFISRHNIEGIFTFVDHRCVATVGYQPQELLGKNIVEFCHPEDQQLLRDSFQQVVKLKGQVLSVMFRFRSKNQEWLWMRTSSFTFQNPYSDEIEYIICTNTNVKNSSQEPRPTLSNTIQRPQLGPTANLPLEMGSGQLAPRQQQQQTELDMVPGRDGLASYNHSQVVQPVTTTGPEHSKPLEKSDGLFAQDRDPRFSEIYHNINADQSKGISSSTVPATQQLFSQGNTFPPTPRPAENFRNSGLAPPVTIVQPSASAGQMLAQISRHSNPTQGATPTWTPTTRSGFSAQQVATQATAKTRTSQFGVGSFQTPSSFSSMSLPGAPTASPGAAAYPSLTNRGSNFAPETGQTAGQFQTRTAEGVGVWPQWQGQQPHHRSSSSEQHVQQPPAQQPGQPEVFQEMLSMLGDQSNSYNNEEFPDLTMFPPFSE
Hypoxia-inducible factor 1-alpha (Homo sapiens), sequence (Q16665 whole entry, looked up): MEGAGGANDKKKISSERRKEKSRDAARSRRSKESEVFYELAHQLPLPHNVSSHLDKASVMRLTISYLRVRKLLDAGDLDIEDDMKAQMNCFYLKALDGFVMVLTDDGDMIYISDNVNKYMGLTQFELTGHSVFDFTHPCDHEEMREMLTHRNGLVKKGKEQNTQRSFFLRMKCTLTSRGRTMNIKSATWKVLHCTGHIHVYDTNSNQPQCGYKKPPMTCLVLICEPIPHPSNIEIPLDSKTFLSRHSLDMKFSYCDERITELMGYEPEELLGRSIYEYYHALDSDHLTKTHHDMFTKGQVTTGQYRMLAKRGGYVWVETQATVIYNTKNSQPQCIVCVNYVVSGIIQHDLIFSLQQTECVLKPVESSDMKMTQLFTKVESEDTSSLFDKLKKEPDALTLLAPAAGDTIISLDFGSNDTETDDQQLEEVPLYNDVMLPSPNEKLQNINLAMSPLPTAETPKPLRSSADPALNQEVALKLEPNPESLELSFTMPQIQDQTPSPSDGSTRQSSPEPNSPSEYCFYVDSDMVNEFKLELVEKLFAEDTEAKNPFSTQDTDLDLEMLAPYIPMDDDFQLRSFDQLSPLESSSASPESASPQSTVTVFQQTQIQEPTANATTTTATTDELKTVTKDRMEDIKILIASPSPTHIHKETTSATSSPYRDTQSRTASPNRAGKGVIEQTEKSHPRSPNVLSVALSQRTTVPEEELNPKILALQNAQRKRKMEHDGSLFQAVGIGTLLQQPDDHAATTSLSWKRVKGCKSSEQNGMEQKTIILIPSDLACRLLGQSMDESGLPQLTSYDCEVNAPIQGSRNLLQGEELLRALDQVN

COc1ccc([C@@H](O)[C@@H](C)Oc2ccc([C@H]3O[C@H](c4ccc(O[C@H](C)[C@H](O)c5ccc6c(c5)OCO6)c(OC)c4)[C@H](C)[C@H]3C)cc2OC)cc1OC [MANASSANTIN B]
IC50 [1]: 3 nM

COc1ccc2c3c(c4cc(OC)c(OC)cc4c2c1)C[C@H]1CCCCN1C3 [CRYPTOPLEURINE]
Activity (AGS): Dose-dependent effect | Activity [2]: Dose-dependent effect | Activity [3]: Active | IC50 [4]: 8.7 nM | Activity [5]: inactive

COc1ccc2c3c(c4cc(OC)c(OC)cc4c2c1)[C@@H](O)[C@H]1CCCCN1C3
Activity [2]: Dose-dependent effect | IC50 [4]: 48.1 nM | Activity [6]: Active | Activity [5]: inactive

— ChEMBL document CHEMBL1142610, “Phenanthroquinolizidine alkaloids from the roots of Boehmeria pannosa potently inhibit hypoxia-inducible factor-1 in AGS human gastric cancer cells” (J Nat Prod, 2006)
